Legend:
[1] = biological target: 5-hydroxytryptamine receptor 2A (Homo sapiens, UniProt P28223); experiment: Ability to displace [3H]ketanserin binding to human 5-hydroxytryptamine 2A receptor stably expressed in CHO cells; format: cell-based
Outline: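 Membranes from CHO cells stably expressing human 5-HT2A, homogenized in 50 mM Tris-HCl pH 7.5, at 2 mg wet weight/mL. Ki from nonlinear least-squares regression, geometric mean of at least three determinations.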

[2] = biological target: T1, 5-hydroxytryptamine receptor 2C (Homo sapiens, UniProt P28335); experiment: Ability to displace [3H]mesulergine binding to human 5-hydroxytryptamine 2C receptor stably expressed in CHO cells; format: cell-based
T1 sequence (P28335 whole entry): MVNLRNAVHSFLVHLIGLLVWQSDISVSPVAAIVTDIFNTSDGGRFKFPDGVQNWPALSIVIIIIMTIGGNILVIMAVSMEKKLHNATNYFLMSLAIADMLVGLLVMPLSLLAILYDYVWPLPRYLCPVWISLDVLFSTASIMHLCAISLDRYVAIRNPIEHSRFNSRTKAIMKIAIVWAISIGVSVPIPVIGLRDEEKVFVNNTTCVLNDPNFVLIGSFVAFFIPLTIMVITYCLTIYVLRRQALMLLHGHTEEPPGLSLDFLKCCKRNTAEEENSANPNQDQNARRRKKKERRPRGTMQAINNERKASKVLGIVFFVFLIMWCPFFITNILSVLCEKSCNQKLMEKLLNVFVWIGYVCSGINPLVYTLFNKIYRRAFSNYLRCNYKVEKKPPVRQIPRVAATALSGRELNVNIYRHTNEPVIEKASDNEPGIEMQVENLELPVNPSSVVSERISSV

[3] = Area under the concentration-time curve for 0-4 hr after 2 mg/kg po in rat; format: ADME, organism-based; parameters: time < 4 hr, dose 2 mg/kg, route oral; conditions: in vivo
Outline: (§1)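 Male Sprague-Dawley rats (~300 g) gavaged at 2 mg/kg (5 mL/kg of 0.5% methocel A4C suspension), five rats; one rat culled per time point up to 4 h for blood. Samples get internal standard and are extracted into ethyl acetate, then LC-MS single ion recording.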

[4] = Bioavailability in rat (dose 0.5-2 mg/kg i.v. and p.o.); format: ADME, organism-based; conditions: in vivo, po
Outline: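 Male Sprague-Dawley rats (~300 g), jugular-cannulated, three per route. Dosing by i.v. tail-vein bolus and oral gavage, each in a suitable vehicle. Serial jugular blood samples taken; plasma extracted with ethyl acetate against an internal standard. Analysis by LC-MS with single ion recording. F from model-independent parameters.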

[5] = Terminal half-life following iv dosing in rat; format: ADME, organism-based; conditions: in vivo
[6] = Maximum blood concentration after oral dosing at 2 mg/kg in rat; format: ADME, organism-based; parameters: dose 2 mg/kg, route oral; outline: as §1
[7] = biological target: T2, Adrenergic receptor alpha-1 (Rattus norvegicus, UniProt P15823+P23944+P43140); experiment: Ability to displace [3H]-prazosin binding to rat cortical membranes expressing Alpha-1 adrenergic receptors
T2 sequence (P15823 whole entry): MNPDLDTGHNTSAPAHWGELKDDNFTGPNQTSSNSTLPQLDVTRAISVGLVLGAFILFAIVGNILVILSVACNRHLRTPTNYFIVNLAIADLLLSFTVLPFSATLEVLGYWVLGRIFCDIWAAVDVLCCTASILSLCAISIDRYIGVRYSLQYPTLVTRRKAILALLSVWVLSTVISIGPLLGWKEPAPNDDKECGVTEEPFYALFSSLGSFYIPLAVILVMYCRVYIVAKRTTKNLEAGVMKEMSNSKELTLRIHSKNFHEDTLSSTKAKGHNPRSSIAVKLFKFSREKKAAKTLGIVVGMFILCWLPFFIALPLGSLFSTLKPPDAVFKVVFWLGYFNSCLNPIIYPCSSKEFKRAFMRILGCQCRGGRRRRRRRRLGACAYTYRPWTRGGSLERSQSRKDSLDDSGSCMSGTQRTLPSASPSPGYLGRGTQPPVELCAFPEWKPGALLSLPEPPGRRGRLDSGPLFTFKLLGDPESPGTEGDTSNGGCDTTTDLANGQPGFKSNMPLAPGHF
T2 sequence (P23944 whole entry): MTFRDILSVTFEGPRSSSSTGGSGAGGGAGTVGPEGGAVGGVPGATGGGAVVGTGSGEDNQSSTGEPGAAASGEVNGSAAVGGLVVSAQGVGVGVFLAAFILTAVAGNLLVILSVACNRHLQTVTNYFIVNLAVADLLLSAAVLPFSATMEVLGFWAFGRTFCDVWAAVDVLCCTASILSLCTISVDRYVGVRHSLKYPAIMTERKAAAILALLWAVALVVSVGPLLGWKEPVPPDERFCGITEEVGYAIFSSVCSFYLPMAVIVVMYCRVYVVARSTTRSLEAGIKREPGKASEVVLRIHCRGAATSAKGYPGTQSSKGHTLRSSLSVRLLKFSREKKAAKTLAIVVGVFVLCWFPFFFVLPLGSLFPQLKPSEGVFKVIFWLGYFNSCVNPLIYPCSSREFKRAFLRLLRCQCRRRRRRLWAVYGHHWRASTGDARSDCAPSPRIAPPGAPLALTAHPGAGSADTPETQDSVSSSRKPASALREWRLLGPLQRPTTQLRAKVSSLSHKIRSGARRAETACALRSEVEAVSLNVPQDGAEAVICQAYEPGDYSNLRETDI
T2 sequence (P43140 whole entry): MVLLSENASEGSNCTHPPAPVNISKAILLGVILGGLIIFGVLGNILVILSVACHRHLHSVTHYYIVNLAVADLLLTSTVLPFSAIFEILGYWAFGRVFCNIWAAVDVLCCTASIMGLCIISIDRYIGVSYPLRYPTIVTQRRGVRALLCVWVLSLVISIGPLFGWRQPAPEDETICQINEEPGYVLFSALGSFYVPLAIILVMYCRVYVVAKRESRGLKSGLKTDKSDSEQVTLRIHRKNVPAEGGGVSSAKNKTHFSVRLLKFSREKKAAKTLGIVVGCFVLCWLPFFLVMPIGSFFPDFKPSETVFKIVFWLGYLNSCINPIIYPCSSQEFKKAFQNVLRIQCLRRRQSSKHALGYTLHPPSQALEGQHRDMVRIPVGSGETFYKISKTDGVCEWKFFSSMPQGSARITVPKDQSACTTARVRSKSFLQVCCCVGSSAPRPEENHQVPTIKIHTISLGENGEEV

D(2) dopamine receptor = D(2) dopamine receptor (Homo sapiens, UniProt P14416); experiment: Ability to displace [3H]spiperone binding to CHO cells stably expressing dopamine receptor D2; format: cell-based
D(2) dopamine receptor, sequence (P14416 whole entry): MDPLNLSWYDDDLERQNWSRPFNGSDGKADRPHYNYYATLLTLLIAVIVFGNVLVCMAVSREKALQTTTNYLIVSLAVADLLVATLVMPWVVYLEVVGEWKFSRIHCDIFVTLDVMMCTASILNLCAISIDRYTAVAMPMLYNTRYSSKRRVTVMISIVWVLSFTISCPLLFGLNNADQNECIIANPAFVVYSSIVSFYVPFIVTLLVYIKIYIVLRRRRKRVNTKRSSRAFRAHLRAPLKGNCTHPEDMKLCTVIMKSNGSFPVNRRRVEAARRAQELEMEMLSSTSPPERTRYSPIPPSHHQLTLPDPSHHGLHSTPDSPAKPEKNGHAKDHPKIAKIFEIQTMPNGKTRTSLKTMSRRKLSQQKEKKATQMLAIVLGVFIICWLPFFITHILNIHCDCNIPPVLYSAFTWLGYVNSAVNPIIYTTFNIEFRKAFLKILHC

[8] = biological target: Voltage-gated inwardly rectifying potassium channel KCNH2 (Homo sapiens, UniProt Q12809); experiment: Displacement of [3H]dofetilide from HEK cells expressing hERG voltage dependent IKr potassium channel Kv11.1
Voltage-gated inwardly rectifying potassium channel KCNH2, sequence (Q12809 whole entry): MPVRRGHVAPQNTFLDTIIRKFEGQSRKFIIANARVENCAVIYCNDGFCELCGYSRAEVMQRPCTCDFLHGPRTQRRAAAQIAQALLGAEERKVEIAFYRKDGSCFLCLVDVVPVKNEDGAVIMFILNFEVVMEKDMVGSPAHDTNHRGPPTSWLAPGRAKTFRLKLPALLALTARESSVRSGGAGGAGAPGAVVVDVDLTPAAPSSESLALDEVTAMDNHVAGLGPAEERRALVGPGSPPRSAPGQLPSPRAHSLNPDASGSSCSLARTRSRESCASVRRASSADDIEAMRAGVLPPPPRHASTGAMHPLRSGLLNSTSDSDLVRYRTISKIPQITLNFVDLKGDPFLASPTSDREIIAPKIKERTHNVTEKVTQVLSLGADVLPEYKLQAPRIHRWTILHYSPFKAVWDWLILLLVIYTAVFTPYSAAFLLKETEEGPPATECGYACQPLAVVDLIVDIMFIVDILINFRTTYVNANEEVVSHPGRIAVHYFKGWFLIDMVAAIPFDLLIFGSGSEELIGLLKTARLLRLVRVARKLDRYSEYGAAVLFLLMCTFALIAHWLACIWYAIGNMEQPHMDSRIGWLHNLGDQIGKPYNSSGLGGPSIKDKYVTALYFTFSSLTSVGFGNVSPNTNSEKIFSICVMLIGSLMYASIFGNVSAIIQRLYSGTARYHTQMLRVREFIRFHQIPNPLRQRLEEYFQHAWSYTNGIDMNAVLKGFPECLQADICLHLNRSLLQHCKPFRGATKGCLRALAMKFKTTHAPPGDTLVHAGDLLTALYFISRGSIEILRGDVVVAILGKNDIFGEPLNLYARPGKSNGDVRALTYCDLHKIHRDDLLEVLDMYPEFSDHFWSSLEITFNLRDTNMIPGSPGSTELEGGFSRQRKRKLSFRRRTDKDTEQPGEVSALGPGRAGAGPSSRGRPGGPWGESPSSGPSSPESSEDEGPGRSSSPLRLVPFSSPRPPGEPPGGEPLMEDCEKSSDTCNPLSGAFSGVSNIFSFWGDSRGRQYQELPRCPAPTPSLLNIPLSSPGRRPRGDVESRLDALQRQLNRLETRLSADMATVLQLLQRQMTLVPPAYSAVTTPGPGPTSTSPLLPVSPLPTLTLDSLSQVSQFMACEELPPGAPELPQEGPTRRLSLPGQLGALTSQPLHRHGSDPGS

[9] = Bioavailability in dog (dose 0.5-2 mg/kg i.v. and p.o.); format: ADME, organism-based, Canis lupus familiaris; conditions: in vivo, po
Outline: (§2)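 Female Beagle dogs (10-12 kg), three per route; i.v. cephalic-vein bolus (1 mL/kg PEG 300/water) and oral gavage (5 mL/kg of 0.5% methocel A4C suspension), 0.5-2 mg/kg. Serial blood to 24 h; plasma extracted with ethyl acetate, LC-MS. Model-independent bioavailability and terminal half-life after i.v. dosing.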

[10] = Terminal half-life following iv dosing in dog; format: ADME, organism-based, Canis lupus familiaris; conditions: in vivo; outline: as §2
[11] = Terminal half-life following iv dosing in dog, measured over 48 hr; format: ADME, organism-based, Canis lupus familiaris; conditions: in vivo
[12] = Terminal half-life following iv dosing in rat, measured over 48 hr; format: ADME, organism-based; conditions: in vivo

5-hydroxytryptamine receptor 2A, sequence (P28223 whole entry): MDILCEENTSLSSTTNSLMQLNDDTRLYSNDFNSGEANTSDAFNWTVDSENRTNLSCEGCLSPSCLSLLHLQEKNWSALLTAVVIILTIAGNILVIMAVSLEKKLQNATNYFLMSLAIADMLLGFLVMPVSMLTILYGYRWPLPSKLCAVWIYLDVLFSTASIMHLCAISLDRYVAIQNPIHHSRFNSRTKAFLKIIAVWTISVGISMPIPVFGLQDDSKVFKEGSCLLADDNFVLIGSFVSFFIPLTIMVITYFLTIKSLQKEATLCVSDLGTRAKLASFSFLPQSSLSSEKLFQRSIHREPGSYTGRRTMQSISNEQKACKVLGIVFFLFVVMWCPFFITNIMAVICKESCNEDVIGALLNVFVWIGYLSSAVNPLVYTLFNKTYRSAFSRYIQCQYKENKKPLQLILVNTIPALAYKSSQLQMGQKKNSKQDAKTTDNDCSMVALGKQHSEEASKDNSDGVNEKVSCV

Ki [1] [nM] | Ki [2] [nM] | Ki [7] [nM] | Ki (D(2) dopamine receptor) [nM] | Compound | further results
220 | – | – | > 1700 | F[C@H]1CCNC[C@@H]1c1c(-c2ccccc2)[nH]c2ccccc12 | –
0.54 | – | 3.6 | > 1600 | Fc1ccc2c([C@@H]3CNCC[C@H]3F)c(-c3ccoc3)[nH]c2c1 | –
3.3 | – | – | > 1600 | O[C@@H]1CCNC[C@H]1c1c(-c2ccccc2)[nH]c2ccccc12 | –
– | 400 | 2100 | > 1600 | c1ccc(-c2[nH]c3ccccc3c2C2CCNCC2)cc1 | Ki [8]: 5700 nM
26 | 2500 | – | > 1300 | O=C1NCCN1CCN1CCCC(c2c(-c3ccccc3)[nH]c3ccccc23)C1 (stereo not given) | AUC(0-t) at 4 h [3]: 217 ng·h/mL; Cmax [6]: 85 ng/mL
0.09 | 16 | 1.1 | 28 | Fc1ccc(-c2[nH]c3cc(F)ccc3c2C2CCCNC2)cc1 (stereo not given) | Ki [8]: 1300 nM
320 | – | – | > 1600 | CN1CCN(C)C(c2c(-c3ccccc3)[nH]c3ccccc23)C1 (stereo not given) | –
18 | – | – | 1600 | c1ccc(-c2[nH]c3ccccc3c2C2CNCCO2)cc1 (stereo not given) | –
0.48 | – | 25 | 350 | c1ccc(CCN2CCC(c3c(-c4ccccc4)[nH]c4ccccc34)CC2)cc1 | bioavailability [9]: 4%; half-life [10]: 9.8 h; half-life [5]: 5.3 h
0.99 | 89 | 21 | > 1300 | c1ccc(-c2[nH]c3ccccc3c2C2CCCNC2)cc1 (stereo not given) | AUC(0-t) at 4 h [3]: 47 ng·h/mL; Cmax [6]: 26 ng/mL
14 | 2000 | 99 | > 1700 | CN1CCCCC1c1c(-c2ccccc2)[nH]c2ccccc12 (stereo not given) | –
4.7 | 150 | 30 | 28 | CN1CCCC(c2c(-c3ccccc3)[nH]c3ccccc23)C1 (stereo not given) | Ki [8]: 9600 nM
59 | 2400 | – | 500 | c1ccc(CCN2CCCC(c3c(-c4ccccc4)[nH]c4ccccc34)C2)cc1 (stereo not given) | –
20 | 2000 | 47 | 1600 | c1ccc(CN2CCCC(c3c(-c4ccccc4)[nH]c4ccccc34)C2)cc1 (stereo not given) | –
0.34 | – | 8.5 | 1400 | Fc1ccc2c([C@@H]3CNCC[C@H]3F)c(-c3cccc4ccccc34)[nH]c2c1 | Ki [8]: 110 nM
10.2 | – | 40 | > 1600 | F[C@@H]1CCNC[C@H]1c1c(-c2ccccc2)[nH]c2ccc(Cl)cc12 | –
0.23 | – | 2.1 | 500 | Fc1ccc2c([C@@H]3CNCC[C@H]3F)c(-c3ccc4ccccc4c3)[nH]c2c1 | Ki [8]: 500 nM
0.11 | 50 | 2.8 | 1600 | Fc1ccc2c([C@@H]3CNCC[C@H]3F)c(-c3ccsc3)[nH]c2c1 | Ki [8]: 1500 nM
0.09 | 48 | 3.9 | > 1600 | O=C(Nc1ccccc1)c1[nH]c2cc(F)ccc2c1[C@@H]1CNCC[C@H]1F | AUC(0-t) at 4 h [3]: 8 ng·h/mL; Cmax [6]: 3 ng/mL
0.43 | 19 | 25 | > 1700 | F[C@@H]1CCNC[C@H]1c1c(-c2ccccc2)[nH]c2ccccc12 | bioavailability [9]: 37%; bioavailability [4]: 18%; half-life [10]: 7.4 h; half-life [5]: 1.4 h
4 | 500 | 210 | > 1600 | Fc1ccc2[nH]c(-c3ccccc3)c([C@@H]3CNCC[C@H]3F)c2c1 | Ki [8]: > 7000 nM
2.3 | – | 16 | > 1600 | F[C@@H]1CCNC[C@H]1c1c(-c2ccccc2)[nH]c2cc(Cl)ccc12 | –
0.46 | 132 | 27 | > 1600 | Fc1cccc2c([C@@H]3CNCC[C@H]3F)c(-c3ccccc3)[nH]c12 | –
– | – | – | – | Fc1ccc2c([C@@H]3CNCC[C@H]3F)c(-c3ccccc3)[nH]c2c1 | half-life [11]: 6.4 h; half-life [12]: 12 h
10.4 | > 2000 | 7.3 | > 1600 | COC(=O)c1[nH]c2cc(F)ccc2c1[C@@H]1CNCC[C@H]1F | –
0.25 | 5 | 21 | > 1600 | Fc1ccc2c([C@@H]3CNCC[C@H]3F)c(C3CCCCC3)[nH]c2c1 | –
0.12 | 19 | 2.9 | 900 | Fc1ccc(-c2[nH]c3cc(F)ccc3c2[C@@H]2CNCC[C@H]2F)cc1 | AUC(0-t) at 4 h [3]: 350 ng·h/mL; Cmax [6]: 149 ng/mL; Ki [8]: 1600 nM
0.69 | 154 | 6.7 | > 1600 | F[C@@H]1CCNC[C@H]1c1c(-c2ccccc2)[nH]c2c(Cl)cccc12 | –
0.35 | 85 | 7.3 | > 1600 | Fc1ccc2c([C@@H]3CNCC[C@H]3F)c(-c3cccnc3)[nH]c2c1 | –

Compound | Ki [1] [nM] | Ki [2] [nM] | Ki [7] [nM] | Ki (D(2) dopamine receptor) [nM] | further results
c1ccc(CCN2[C@@H]3CC[C@H]2CC(c2c(-c4ccccc4)[nH]c4ccccc24)C3)cc1 (stereo not given in full) | 1.2 | 400 | 250 | 1000 | AUC(0-t) at 4 h [3]: 126 ng·h/mL; bioavailability [4]: 18%; half-life [5]: 2.3 h; Cmax [6]: 210 ng/mL; Ki [8]: 18 nM
Fc1ccc2c([C@@H]3CNCC[C@H]3F)c[nH]c2c1 | 70 | – | – | – | –

Source: ChEMBL document CHEMBL1134475, “3-(4-Fluoropiperidin-3-yl)-2-phenylindoles as high affinity, selective, and orally bioavailable h5-HT(2A) receptor antagonists” (J Med Chem, 2001)
